Compound activity from PubChem.
VIM-2 inh: blocks Pseudomonas aeruginosa VIM-2 metallo-beta-lactamase; hit rate 0.89% among 290,000; AID 1527; purified VIM-2, nitrocefin hydrolysis, epi-absorbance fluorescence; inhibition, % at 5.6 µM;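 active = inhibition above the mean of all tested compounds plus 3 SD, cutoff set per screening run, cut at about 7.5% in these data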;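 note: red hydrolysis product quenches plate fluorescence so inhibitors raise well fluorescence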
IMP-1 inhibitor: blocks Pseudomonas aeruginosa IMP-1 metallo-beta-lactamase | inhibition, % at 5.6 µM | hit rate 0.45% among 290,000 | purified IMP-1, nitrocefin hydrolysis, epi-absorbance fluorescence | AID 1556;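 active = inhibition above the mean plus 3 SD of all compounds in the same screening run, cut at about 4.5% in these data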
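Assay system: purified recombinant IMP-1 beta-lactamase. Input: IMP-1 0.2 nM before substrate addition. Buffer or medium: Zinc- and detergent-supplemented HEPES buffer, pH 7.1. Schedule: 25 °C, 15 min preincubation, 25 min reaction. Signal: Epi-absorbance fluorescence, 480 nm excitation, 530 nm emission. Evaluation: percent inhibition from optical density relative to buffer-blank wells.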
M18AAP inhibitor: PfM18AAP enzyme inhibition. hit rate 1.2% among 290,000. AID 1822. recombinant PfM18AAP, H-Glu-NHMec fluorogenic cleavage. inhibition, % at 7.35 µM;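 active = inhibition above the campaign mean inhibition over all tested compounds plus 3 SD, cut at about 28% in these data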
CTSL1 counter: blocks F. hepatica cathepsin L1 in PFM18AAP counter-screen; recombinant F. hepatica cathepsin L1, Z-Leu-Arg-MCA fluorescence; inhibition, % at 5.96 µM; hit rate 0.49% among 300,000; AID 1906;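 active = inhibition above the mean of all tested compounds plus 3 SD, set per screening campaign, cut at about 17% in these data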
Of the large screens only hits and unclear results are named; the others gave an inactive call. Hits are enriched below; roughly 2.7% of the tested compounds scored in any of these assays.

O=C(CN1CCN(Cc2ccc(Cl)cc2)CC1)N1CCc2ccccc21	none
Cc1cc2c(cc(C(=O)OC(C(=O)NCc3ccco3)C(C)C)n2C)o1 (configuration not stated)	CTSL1 counter 23.7
COc1ccc(N2CCN(C(=O)CSc3ncn[nH]3)CC2)cc1	none (no result: VIM-2 inh, IMP-1 inhibitor, M18AAP inhibitor)
Cc1ccc(N(C(=O)c2csnn2)C(C(=O)NC2CCCCC2)c2cccnc2)c(C)c1 (configuration not stated)	none
O=C(COC(=O)c1ccc([N+](=O)[O-])s1)Nc1ncc(C(F)(F)F)cc1Cl	CTSL1 counter 34.0
N#Cc1cc2c(nc1SCc1ccc(Cl)nc1)CCCCC2	none
O=C(COc1ccccc1)Nc1ccc2oc(=O)ccc2c1	none
Cc1ccccc1-n1c(-c2csc3ccccc23)n[nH]c1=S	none
CSc1sccc1/C=C(/C#N)C(=O)c1ccco1	M18AAP inhibitor 31
CCCCn1c(N)c(N(CCOC)C(=O)c2c(C)noc2C)c(=O)[nH]c1=O	none (no result: VIM-2 inh, IMP-1 inhibitor, M18AAP inhibitor)
COC(=O)c1sc(NC(=O)CSc2n[nH]c(N)n2)c(C(=O)OC)c1C	VIM-2 inh 10
NC(=O)c1ccccc1NC(=O)Nc1cccc2ccccc12	none
Cn1c(=O)c(=O)n(C)c2cc(S(=O)(=O)CCC(=O)Nc3c(F)c(F)c(F)c(F)c3F)ccc21	none
Cc1sc(NC(=O)CN2CCOCC2)c(C#N)c1C	none
COc1cccc(C(=O)NC2CC(C)(C)NC(C)(C)C2)c1OC	IMP-1 inhibitor 16
O=C(NCC(=O)N(c1ccccc1F)C(C(=O)NC1CCCC1)c1cccnc1)c1ccco1 (configuration not stated)	none
CCOC(=O)C1CCCN(C2=NC(=O)/C(=C/c3ccc(OC)cc3)S2)C1 (configuration not stated)	none
OCCOCCn1c(C(CO)Nc2nc(-c3ccccc3Br)cs2)nc2ccccc21 (configuration not stated)	CTSL1 counter 21.3 (no result: VIM-2 inh, IMP-1 inhibitor, M18AAP inhibitor)
COc1ccccc1NC(=O)NC1(C)CCS(=O)(=O)C1 (configuration not stated)	none (no result: CTSL1 counter)
O=C(NCC(c1cccs1)N1CCOCC1)c1ccccc1NS(=O)(=O)c1cc([N+](=O)[O-])ccc1Cl (configuration not stated)	none
COC(=O)c1ccc(-n2cc(-c3ccc(OC)cc3)[nH]c2=S)cc1	M18AAP inhibitor 28.5
CCOC(=O)C1(CCCc2ccccc2)CCN(C(=O)CN2C(=O)CSC2=O)CC1	none
Cc1cccn2c(=O)c3cc(C(=O)NCC4CCCO4)c(=N)n(C4CCCCC4)c3nc12 (configuration not stated)	VIM-2 inh 8.0
COCc1nnc(NC(=O)CCc2ccc(OC)cc2)s1	none
Cc1nc(SCc2ccccc2C#N)n[nH]1	IMP-1 inhibitor 4.9
N=c1c(C(=O)NC2CCCCC2)cc2c(=O)n3ccccc3nc2n1CCc1ccccc1	none
Cc1nc(NC2=NCN(CCCN3CCOCC3)CN2)nc2c(C)cccc12	VIM-2 inh 8.7
COc1cc2[nH]c(=S)nc(NCc3ccccc3)c2cc1OC	none
Oc1c(Br)cc(Br)cc1C=Nc1ccc2[nH]ncc2c1	none
O=C(c1cccc([N+](=O)[O-])c1)c1ccc2[nH]c(=O)[nH]c2c1	IMP-1 inhibitor 28.8
COc1ccccc1C(=O)NC1CCN(C(=O)Nc2ccc(F)cc2)CC1	none
Cc1c(CC(=O)O)c(=O)oc2c(C)c(OCc3ccccc3)ccc12	none (no result: CTSL1 counter)
Cc1[nH]c(C)c(S(=O)(=O)NCc2ccco2)c1C(=O)N1CCCCC1	none
Cc1cccn2c(=O)c3cc(C(=O)NCc4ccco4)c(=N)n(C4CCCC4)c3nc12	VIM-2 inh 8.2
Cc1c(C(=O)OCC(=O)N2CC(=O)Nc3ccccc32)oc2ccc(Br)cc12	none
Cc1c(C)c2cc(Cl)c(O)c(CN3CCN(C)CC3)c2oc1=O	IMP-1 inhibitor 6.2
O=C(/C=C/Nc1ccc([N+](=O)[O-])cc1)c1ccc(Br)cc1	CTSL1 counter 17
O=C(O)c1ccccc1C(=O)N1CCc2c([nH]c3ccccc23)C1C(F)(F)F (configuration not stated)	VIM-2 inh 11
O=C(O)COCc1nc2ccccc2s1	M18AAP inhibitor 30.3
COc1ccccc1CNC(=O)C1CC2Cn3c(nc4cc(Cl)c(Cl)cc43)C2N1C (configuration not stated)	none (no result: VIM-2 inh, IMP-1 inhibitor, M18AAP inhibitor)
CCOC(=O)c1c(C)n(C)c2ccc(OCC(O)CNCCc3ccccc3)cc12 (configuration not stated)	VIM-2 inh 9.7
c1coc(CN(Cc2ccco2)c2ncnc3c2oc2ccccc23)c1	IMP-1 inhibitor 4.7
CC(=O)N1CC=CC1(CC(C)C)C(=O)NCc1cc(F)cc(C(F)(F)F)c1 (configuration not stated)	CTSL1 counter 54.6
C[C@@H](CN1C(=O)C(=O)NC[C@@H]1Cc1ccc(O)cc1)NC(=O)Cc1ccccc1	IMP-1 inhibitor 13.3
OCC1CCCCN1C(=S)Nc1cccc(Cl)c1 (configuration not stated)	none
CCOC(=O)c1c(NC(=S)Nc2ccccc2)sc2c1CCN(CCc1ccccc1)C2	none
O=c1[nH]nc(Sc2ncnc3sccc23)n1CCc1ccccc1	VIM-2 inh 9.7
CC(=O)N1CCN(c2nnnn2-c2ccccc2)CC1	none
COc1ccc(C2C(O)C(c3c[nH]c4ccccc34)=NN2C(=O)CCl)cc1 (configuration not stated)	CTSL1 counter 43.3
Cc1ccccc1-n1c(C)nnc1SCC(=O)N1CC(=O)Nc2ccccc21	none
Cc1cc[n+](-c2[nH]c(=O)sc2/C=N/N=C(\[O-])c2ccncc2)cc1C	M18AAP inhibitor 29
O=C(Nc1ccc(Nc2ccncc2)cc1)c1ccc(Nc2ccnc3ccc([N+](=O)[O-])cc23)cc1	VIM-2 inh 36, IMP-1 inhibitor 21 (no result: CTSL1 counter)
CCOC(=O)C1(C)C=C(Nc2ccc(OC)cc2)C(=O)N1c1ccc(OC)cc1 (configuration not stated)	none
CN1CCN(C(=S)NC(CC(=O)c2ccccc2)c2ccccc2)CC1 (configuration not stated)	none
COCCN(CCOC)c1cc(C)c(C#N)c2nc3ccccc3n12	none
CCOC(=O)CSc1nc2c(sc(=S)n2-c2ccccc2)c(=O)n1-c1ccc(OC)cc1OC	M18AAP inhibitor 30
CCOC(=O)N1CCN(C2=C(NS(=O)(=O)c3ccccc3)C(=O)c3ccccc3C2=O)CC1	VIM-2 inh 9.4
O=C(CNC(=O)N1CC(=O)Nc2ccccc21)Nc1cccc(F)c1	none
CN(C)S(=O)(=O)c1cc(NC(=O)c2ccc(-n3ccnc3)c([N+](=O)[O-])c2)ccc1Cl	VIM-2 inh 8.0
Cc1c(Cl)cccc1NS(=O)(=O)c1ccc2c(c1)C1C=CCC1C(c1ccc(C(=O)O)cc1)N2 (configuration not stated)	IMP-1 inhibitor 30
CCOC(=O)c1c(NC(=O)c2cccc(N3C(=O)CCC3=O)c2)sc2c1CCN(CC)C2	VIM-2 inh 7.9
O=C(CCl)Nc1ccccc1C(=O)Nc1ccc2c(c1)OCO2	CTSL1 counter 20.6
O=C(O)CSCC(=O)Nc1ccccc1SCCS(=O)(=O)c1ccc(Cl)cc1	none (no result: CTSL1 counter)
CCn1c(N2CCN(S(=O)(=O)c3ccccc3C(F)(F)F)CC2)nc2ccccc21	IMP-1 inhibitor 7.2
COc1cc(/C=N/Nc2nc(N3CCCC3)nc(N3CCCC3)n2)ccc1OCc1ccccc1F	none
CC(C)Oc1cccc(C(=O)N/N=C/c2coc3ccccc3c2=O)c1	IMP-1 inhibitor 5.3 (no result: CTSL1 counter)
COc1ccc(C(=O)Oc2cc(C)c(CN3CCOCC3)cc2C)cc1OC	none
O=C1c2ccccc2COc2ccc(O)cc21	CTSL1 counter 21.0
